Experimental data published in ChEMBL document CHEMBL4765328 (Eur J Med Chem, 2020).
Activity calls are given as the source filed them. The calls are words filed in the database; no cut-off is given here.

Columns and labels:
Daoy = assay: Potency index, ratio of CA-4 IC50 to compound IC50 for human Daoy cells assessed as inhibition of cell growth; format: functional
HL-60 = assay: Antiproliferative activity against human HL-60 cells assessed as inhibition of cell growth; format: functional, cell-based
Procedure, shortened: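 Growth inhibition of cancer cell lines read from dose-response curves; IC50 as mean ± SEM of at least three independent experiments.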

HeLa [1] = assay: Induction of microtubule network depolymerization in human HeLa cells assessed as appearance of disorganised microtubules at 10 nM after 24 hrs by immunofluorescence staining based confocal microscopic analysis; format: cell-based
Procedure, shortened: (§1)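 HeLa cells treated 24 h at 10, 50 or 100 nM. They were then fixed in cold 4% formaldehyde for 15 min and stained with anti-β-tubulin for 2 h at room temperature. Alexa 488 secondary and DAPI counterstain followed; imaged by confocal microscopy at 20X.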

HeLa [2] = assay: Induction of apoptosis in human HeLa cells assessed as increase in bcl-2 phosphorylation at 10 nM after 24 hrs by Western blot analysis; format: functional, cell-based
Procedure, shortened: (§2)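 HeLa cells treated 24 or 48 h, then washed in cold PBS and lysed in 0.1% Triton X-100/RNase A at 0 °C. Lysates were cleared at 15,000 x g. 10 µg protein was run on SDS-PAGE and blotted to PVDF, blocked in 5% BSA, and probed 2 h at room temperature with primary antibodies. HRP secondary and ECL detection followed; β-actin reprobe served as loading control.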

Jurkat = assay: Potency index, ratio of CA-4 IC50 to compound IC50 for human Jurkat cells assessed as inhibition of cell growth; format: functional
[3] = Antitumor activity mouse E0771 cells implanted in C57BL/6 mouse assessed as reduction tumor mass at 15 mg/kg, ip administered every other day relative to control; format: functional, EO771; parameters: scale not given: the % may be the effect or the level left
Procedure, shortened: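 Seven-week-old female C57BL/6 mice received 4 x 10^5 E0771 cells orthotopically in the mammary fat pad and were randomized once tumors were palpable. Dosing was ip every other day at 5 or 15 mg/kg, with DMSO vehicle in 100 µL. Caliper volume was V=(D×d²)/2, and tumor weight was taken at endpoint; n=5/group. Analysis used two-way ANOVA with Bonferroni.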

[4] = Toxicity in C57BL/6 mouse implanted with mouse E0771 cells assessed as reduction in body weight at 15 mg/kg, ip administered every other day; format: organism-based; settings: in vivo
Procedure, shortened: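 Seven-week-old female C57BL/6 mice received 4 × 10^5 E0771 cells orthotopically into the mammary fat pad. Once tumors were palpable, mice were randomized and given ip injections every other day (15 or 5 mg/kg, or vehicle DMSO; CA-4P 30 mg/kg as reference). Body weight was followed during treatment; n = 5 mice/group.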

HeLa [5] = assay: Induction of apoptosis in human HeLa cells assessed as increase in PARP cleavage at 10 nM after 24 hrs by Western blot analysis; format: functional, cell-based; procedure, shortened: as §2
HeLa [6] = assay: Induction of cell cycle arrest at G2/M phase in human HeLa cells assessed as increase in cyclin B1 expression after 24 to 48 hrs by Western blot analysis; format: functional, cell-based; settings: dose 10-50 nM, time 24-48 hrs; procedure, shortened: as §2
HeLa [7] = assay: Induction of cell cycle arrest in human HeLa cells assessed as accumulation at G2/M phase at 10 nM after 24 hrs by PI staining based flow cytometric analysis; format: functional
Procedure, shortened: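 HeLa cells treated 24 h, then fixed in cold 70% ethanol. They were lysed with 0.1% Triton X-100 plus RNase A and stained with PI for flow cytometric DNA content. Means ± SEM of two independent experiments.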

HeLa [8] = assay: Induction of apoptosis in human HeLa cells assessed as viable cells at 10 nM measured after 48 hrs by Annexin V-FITC/propidium iodide staining based flow cytometry (reference value: 89.57 %); format: functional; settings: read-out: Activity
[9] = Inhibition of bovine brain tubulin polymerisation preincubated with compound followed by GTP addition and measured after 20 mins by turbidimetry based spectrophotometric method; format: tissue-based, Bos taurus
Procedure, shortened: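 Bovine brain tubulin (10 µM) in glutamate buffer, preincubated with varying compound concentrations at 30 °C, then cooled to 0 °C. GTP added to 0.4 mM final, then warmed to 30 °C in a recording spectrophotometer. Assembly followed by turbidity at 350 nm.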

[10] = Cytotoxicity against mouse E0771 cells assessed as cell growth inhibition after 72 hrs by MTT assay; format: functional; settings: EO771
HeLa [11] = assay: Induction of mitochondrial membrane potential loss in human HeLa cells assessed as cells with depolarized mitochondrial membrane at 10 nM after 24 hrs by JC-1 dye-based flow cytometric analysis (reference value: 5.7 %); format: functional
HeLa [12] = assay: Induction of microtubule network depolymerization in human HeLa cells assessed as appearance of disorganised microtubules at 50 nM after 24 hrs by immunofluorescence staining based confocal microscopic analysis; format: cell-based; procedure, shortened: as §1
HeLa [13] = assay: Induction of microtubule network depolymerization in human HeLa cells assessed as appearance of disorganised microtubules at 100 nM after 24 hrs by immunofluorescence staining based confocal microscopic analysis; format: cell-based; procedure, shortened: as §1
HUVEC = assay: Antivascular activity against HUVEC assessed as inhibition of capillary like tube formation at 10 nM incubated for 1 hr by matrigel based assay; format: functional, cell-based; settings: Homo sapiens
Procedure, shortened: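 HUVECs used at passages 1–6 in M200 with low-serum growth supplement. 6 x 10^4 cells seeded on gelled Matrigel (37 °C, 30 min) and left 6 h to form tubes. Preformed networks then treated 1 h at 10 or 100 nM and photographed at five fields per well. Image analysis gave segment length, mesh area and number, covered area and branch points; three independent experiments.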

SEM cells = assay: Antiproliferative activity against human SEM cells assessed as inhibition of cell growth; format: functional, cell-based
Procedure, shortened: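 Compounds from 10 mM DMSO stocks; final DMSO ≤0.25%. Growth inhibition of cancer cell lines read from dose-response curves; IC50 as mean ± SEM of at least three independent experiments.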

HeLa [14] = assay: Induction of apoptosis in human HeLa cells assessed as viable cells at 10 nM measured after 24 hrs by Annexin V-FITC/propidium iodide staining based flow cytometry (reference value: 89.57 %); format: functional; settings: read-out: Activity

In the case of `CCOc1ccc2c(C(=O)c3cc(OC)c(OC)c(OC)c3)c(N)oc2c1`, the “Ratio IC50” value (Daoy) is reported as 2460, the IC50 (HL-60) is reported as 2.7 nM and the Activity (HeLa [1]) is reported as “Active”. The Activity (HeLa [2]) was “Active”, the “Ratio IC50” value (Jurkat) was 3 and the Activity [3] was 45.7%. For the same molecule, the Activity [4] was “Non-Toxic”, the Activity (HeLa [5]) was “Active” and the Activity (HeLa [6]) was “Dose-dependent effect”. For the same molecule, the Activity (HeLa [7]) was “Active”, the viability at 0.01 µM (HeLa [8]) was 31.3% and the IC50 [9] was 370 nM. For the same molecule, the GI50 [10] was 15.6 nM, the Activity (HeLa [11]) was 24.3% and the Activity (HeLa [12]) was “Active”. For the same molecule, the Activity (HeLa [13]) was “Active”, the Activity (HUVEC) was “Active” and the IC50 (SEM cells) was 0.31 nM. For the same molecule, the viability at 0.01 µM (HeLa [14]) was 64.5%.
